Legend:
[1] = system: Nbs bearing click handles (Nb6EPEG4DBCO and NbALFAbiotinN3); assay: Assessment of click chemistry; settings: Gly vs Ahx linker; azide vs alkyne pairing; S4A-C
Procedure, shortened: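 Click cross-linking run at room temperature in TBS with 10 µM of each nanobody bearing a click handle (DBCO or azide), with or without equimolar dimeric template peptide. Quenched with 500 µM GGG-Lys(azide) peptide, then denatured in Laemmli buffer with 100 mM DTT at 95 °C. Products resolved on 15% polyacrylamide gels and stained. High-MW cross-linked band quantified by densitometry, normalized to a control quenched at T = 0.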

PTHR1 [2] = target: T1, PTHR1 (Homo sapiens, UniProt Q03431); assay: PTHR1-mediated signaling via Gαs/cAMP; format: cell-based; settings: DPahx 300 nM with various concentrations of Nb-PTH conjugates; Figure 3D, S8
T1 sequence (Q03431 27-593): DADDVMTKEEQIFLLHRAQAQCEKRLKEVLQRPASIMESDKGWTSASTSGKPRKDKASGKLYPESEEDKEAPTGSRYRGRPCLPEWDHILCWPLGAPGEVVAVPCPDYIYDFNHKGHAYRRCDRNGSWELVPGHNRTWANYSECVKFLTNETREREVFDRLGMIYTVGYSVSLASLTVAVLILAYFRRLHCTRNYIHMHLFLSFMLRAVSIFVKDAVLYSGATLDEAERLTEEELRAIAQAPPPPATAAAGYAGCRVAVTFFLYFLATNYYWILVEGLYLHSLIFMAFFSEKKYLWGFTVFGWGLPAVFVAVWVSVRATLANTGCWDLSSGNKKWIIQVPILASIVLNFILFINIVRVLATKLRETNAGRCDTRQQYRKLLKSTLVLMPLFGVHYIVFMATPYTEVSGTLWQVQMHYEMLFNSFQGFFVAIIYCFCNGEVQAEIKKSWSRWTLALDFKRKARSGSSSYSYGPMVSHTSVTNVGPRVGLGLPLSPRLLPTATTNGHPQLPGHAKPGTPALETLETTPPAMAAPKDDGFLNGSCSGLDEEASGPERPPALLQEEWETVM
Procedure, shortened: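 HEK293 cells stably expressing PTHR1 and a cAMP luminescence reporter, grown in DMEM with 10% FBS and Pen-Strep, mycoplasma-free. Varying concentrations of the complementary azide and DBCO nanobody–PTH fragment conjugates added with or without 300 nM dimeric peptide. Luminescence normalized to the maximum for the conjugate pair alone; technical replicates in a representative experiment.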

PTHR1 [3] = target: T1, PTHR1; settings: fragments of PTH1–34; cited from earlier work
[4] = metal-free, absence of proximity enforcing conditions; cited from earlier work

For CQADQEAKELARQISGSRLEEELRRRLTE [DPgly], the cross-linking kinetics [1] was “no major differences observed”.

With CQADQEAKELARQISZSRLEEELRRRLTE [DPahx] the “DP-potentiated activation of PTHR1” value (PTHR1 [2]) was “DP-potentiated activation of PTHR1” and the cross-linking kinetics [1] was “no major differences observed”.

For “PTH12–34: fragment of PTHR1 agonist peptide PTH1–34 (GKHLNSMERVEWLRKKLQDVHNF; Parathyroid hormone; UniProt P01270 43-65, looked up, fragment)”, the “activity of PTHR1 agonist fragments” value (PTHR1 [3]) is listed as “weakly active or inactive”.

For dibenzylcyclooctyne [DBCO], the DBCO-azide cycloaddition rate [4] is given as about 1 M^–1S^1–.
